From ChEMBL document CHEMBL1127689, “Novel 4-(aryloxy)tetrahydropyridine analogs of MPTP as monoamine oxidase A and B substrates” (J Med Chem, 1994)

B1: Amine oxidase [flavin-containing] B (Bos taurus) (protein)
chain: MSSKCDVVVVGGGISGMAAAKLLHDSGLNVIVLEARDRVGGRTYTLRNQKVKYVDLGGSYVGPTQNHILRLSKELGLETYKVNEVERLIHHTKGKSYPFRGSFPSVWNPITYLDHNNLWRTMDDMGREIPSDAPWKAPLAEQWDLMTMKELLDKICWTESSKQLAILFVNLCVTAEIHEVSALWFLWYVKQCGGTTRIFSTSNGGQERKFVGGSGQVSERIMDLLGDRVKLERPVIHIDQTGENVLVETLNHELYEAKYVISAVPPVLGMKIHFNPPLPMMRNQLITRVPLGSVIKSIVYYKEPFWRNMDYCGSMIIEGEEAPVAYALDDTKPDGSYPAIIGFILAHKARKLARLTKEERLKKLCDLYAKVLGSQEALHPVHYEEKNWCEEQYSGGCYTSYFPPGIMTQYGRVLRQPVGRIYFAGTETATHWSGYMEGAVEAGERAAREILHAMGKIPEDEIWLPEPESVDVPAKPITTTFLQRHLPSVPGLLKLIGLTTIFSATALGFLAHKRGLLVRI
B2: Amine oxidase [flavin-containing] A (Homo sapiens) (protein)
chain: MENQEKASIAGHMFDVVVIGGGISGLSAAKLLTEYGVSVLVLEARDRVGGRTYTIRNEHVDYVDVGGAYVGPTQNRILRLSKELGIETYKVNVSERLVQYVKGKTYPFRGAFPPVWNPIAYLDYNNLWRTIDNMGKEIPTDAPWEAQHADKWDKMTMKELIDKICWTKTARRFAYLFVNINVTSEPHEVSALWFLWYVKQCGGTTRIFSVTNGGQERKFVGGSGQVSERIMDLLGDQVKLNHPVTHVDQSSDNIIIETLNHEHYECKYVINAIPPTLTAKIHFRPELPAERNQLIQRLPMGAVIKCMMYYKEAFWKKKDYCGCMIIEDEDAPISITLDDTKPDGSLPAIMGFILARKADRLAKLHKEIRKKKICELYAKVLGSQEALHPVHYEEKNWCEEQYSGGCYTAYFPPGIMTQYGRVIRQPVGRIFFAGTETATKWSGYMEGAVEAGERAAREVLNGLGKVTEKDIWVQEPESKDVPAVEITHTFWERNLPSVSGLLKIIGFSTSVTALGFVLYKYKLLPRS

Tests used:
[1] = substrate: CN1CC=C(Oc2ccc3ccccc3c2)CC1; experiment: (§1) Oxidation by bovine mono-amine oxidase B MAO-B; design: species or system Bos taurus
How it was run: (§2)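 Bovine liver mitochondrial MAO-B, partially purified, at 0.087 μM. Four substrate concentrations were used, from 500–62.5 μM solutions in 100 mM sodium phosphate, pH 7.4. Each was equilibrated 1 min at 37 °C before enzyme was added. Amino enone formation was read at 324 nm every 3 s for 2 min, in duplicate. Km and TN came from Lineweaver-Burk double-reciprocal plots of initial rates.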

[2] = substrate: CN1CC=C(Oc2cccc3ccccc23)CC1; experiment: as §1; design: species or system Bos taurus; how it was run: as §2
[3] = substrate: CN1CC=C(Oc2ccc(C(C)(C)C)cc2)CC1; experiment: as §1; design: species or system Bos taurus; how it was run: as §2
[4] = substrate: CN1CC=C(Oc2ccccc2)CC1; experiment: as §1; design: species or system Bos taurus; how it was run: as §2
[5] = substrate: CN1CC=C(Cc2ccc3ccccc3c2)CC1; experiment: as §1; design: species or system Bos taurus; how it was run: as §2
[6] = substrate: CN1CC=C(Oc2ccc(-c3ccccc3)cc2)CC1; experiment: as §1; design: species or system Bos taurus; how it was run: as §2
[7] = substrate: CCCCc1ccc(OC2=CCN(C)CC2)cc1; experiment: as §1; design: species or system Bos taurus; how it was run: as §2
[8] = substrate: CN1CC=C(Oc2ccc(Cl)cc2Cl)CC1; experiment: as §1; design: species or system Bos taurus; how it was run: as §2
[9] = substrate: CN1CC=C(Oc2ccc3ccccc3c2)CC1; experiment: (§3) Oxidation by human mono-amine oxidase MAO-A
How it was run: (§4)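 MAO-A preparation was diluted 1:4 in 20 mM phosphate, pH 7.4, with 20% w/v glycerol and used at 0.17 μM. Four substrate concentrations were used, from 500–62.5 μM solutions in 100 mM sodium phosphate, pH 7.4, after 1 min at 37 °C. Initial rates were taken from the 324 nm amino enone absorbance, read every 3 s for 2 min, in duplicate. Km and TN came from double-reciprocal plots.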

[10] = substrate: CN1CC=C(Cc2cc3ccccc3c3ccccc23)CC1; experiment: as §3; how it was run: as §4
[11] = substrate: CN1CC=C(Oc2cccc3ccccc23)CC1; experiment: as §3; how it was run: as §4
[12] = substrate: CN1CC=C(Oc2ccc(C(C)(C)C)cc2)CC1; experiment: as §3; how it was run: as §4
[13] = substrate: CN1CC=C(Oc2cc3ccccc3c3ccccc23)CC1; experiment: as §3; how it was run: as §4
[14] = substrate: CN1CC=C(Oc2ccccc2)CC1; experiment: as §3; how it was run: as §4
[15] = substrate: CN1CC=C(Oc2ccc(-c3ccccc3)cc2)CC1; experiment: as §3; how it was run: as §4
[16] = substrate: CCCCc1ccc(OC2=CCN(C)CC2)cc1; experiment: as §3; how it was run: as §4
[17] = substrate: CN1CC=C(Oc2ccc(Cl)cc2Cl)CC1; experiment: as §3; how it was run: as §4

Protein	Km [1]	Km [2]	Km [3]	Km [4]	Km [5]	Km [6]	Km [7]	Km [8]	Km [9]	Km [10]	Km [11]	Km [12]	Km [13]	Km [14]	Km [15]	Km [16]	Km [17]
B1	274 µM	143 µM	56 µM	58 µM	892 µM	284 µM	84 µM	167 µM									
B2									77 µM	480 µM	144 µM	130 µM	278 µM	55 µM	101 µM	51 µM	29 µM
